RGS4 pot = RGS4 potentiation or activation | HEK293 M3R/inducible RGS4, carbachol calcium flux Fluo4; stronger effect = lower value | B-score at 10 µM | 310,000 compounds, 0.92% hits | AID 463111;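 active = B-score of the integrated calcium signal more than 4 SD below the library mean, with starting fluorescence not abnormally high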;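 note: negative B-score means reduced calcium response which marks RGS4 activation or potentiation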
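Material: M3R-expressing HEK293 line, RGS4 induced by doxycycline | Schedule: Overnight RGS4 induction, 30 min dye load 37 °C, 20 min compound RT | Measured by: Fluo4 fluorescence kinetic imaging of calcium | Read-out: Integrated calcium ratio converted to B score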
MrgX1 antagonist = antagonists of human MrgX1 receptor. 310,000 compounds, 1.3% hits. MRGX1-HEK293 calcium flux, Fluo-4, BAM8-22 antagonism; stronger effect = lower value. B-score at 10 µM. Q96LB2;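 active = calcium-response B-score plate-corrected more than 3 library SD below zero, starting fluorescence within 5 deviations, no agonist response on first addition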;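 note: peak minus trough fluorescence over baseline after final BAM8-22 challenge near maximal dose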
MrgX1 PAM = human MrgX1 positive allosteric modulation, primary screen; Q96LB2; MrgX1-HEK293, Fluo-4 calcium flux, FDSS; stronger effect = higher value; B-score at 10 µM; 310,000 compounds, 0.63% hits; AID 588675;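 active = plate-corrected calcium response at least 3 library SD above typical, normal starting fluorescence, not activating the receptor alone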;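 note: compound read alongside a low EC10 to EC30 dose of BAM8-22 agonist; peak minus trough fluorescence over baseline measured at the second addition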
PHOSPHO1 inh = blocks human PHOSPHO1 phosphatase activity; inhibition, % at 13.3 µM; 290,000 compounds, 1.1% hits; recombinant PHOSPHO1, absorbance phosphatase assay; in the data active = inhibition above about 60%
RGS4 block = inhibitors of human RGS4; HEK293 M3R/RGS4 inducible, Fluo-4 calcium flux; stronger effect = higher value; triggered by carbachol at its EC20; B-score at 10 µM; 310,000 compounds, 0.45% hits;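 active = B-score, a plate-corrected calcium signal, over three deviations above library mean, with baseline fluorescence within five deviations of library mean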;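 note: RGS4 expression induced by doxycycline in cells with stable M3 receptor; B-score is computed from the integrated fluorescence ratio over baseline after carbachol; higher B-score means a larger calcium signal and so more RGS4 inhibition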
Target sequence (P49798 whole entry, looked up): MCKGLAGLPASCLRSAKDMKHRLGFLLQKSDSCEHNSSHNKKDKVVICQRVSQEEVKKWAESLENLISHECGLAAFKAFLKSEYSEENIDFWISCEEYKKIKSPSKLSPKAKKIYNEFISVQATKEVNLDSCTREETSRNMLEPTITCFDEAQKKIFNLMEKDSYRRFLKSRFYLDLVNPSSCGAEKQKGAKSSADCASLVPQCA
MrgX1 agonist = human MrgX1 receptor agonism, primary screen. Q96LB2. MrgX1-HEK293 cells, Fluo-4 calcium fluorescence, agonist mode; stronger effect = higher value. B-score at 10 µM. 310,000 compounds, 0.44% hits. AID 588627;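 active = calcium response B-score plate-corrected fluorescence ratio at least 3 library SD, with starting fluorescence B-score inside 5 SD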
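times = overnight plating, then 30 min 37 °C plus 30 min room-temperature dye loading | assay system = stable human MrgX1 HEK293 cell line | input = fifteen thousand cells per well | signal = kinetic calcium dye fluorescence, Fluo-4 NW | dosing = compound delivered in addition one of three | read-out = B-scored fluorescence response ratio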
An asterisk follows results filed as active; i = inactive; x = no result given. This is a sample that favours compounds with a hit; in the whole collection about 4.5% have one here.

SMILES	RGS4 pot	MrgX1 antagonist	MrgX1 PAM	PHOSPHO1 inh	RGS4 block	MrgX1 agonist
Cn1c(-c2sc3ccccc3c2Cl)n[nH]c1=S	i	i	i	94.5*	i	i
COc1ccc(Nc2cccccc2=O)cc1	i	i	i	62.0*	i	i
COc1ccc2oc(C(=O)N(C)CCOc3ccccc3)c(C)c2c1	i	i	i	32.6	i	i
Cc1ccc(/C=C/C(=O)c2ccccc2O)cc1	i	i	i	27.7	i	i
CCOC(=O)C1(Cc2ccc(Cl)cc2)CCN(C(=O)c2sc(C)nc2C)CC1	i	i	i	31.2	i	i
O=C(N=Nc1ccc(NOC(=O)c2ccccc2Br)cc1)c1ccccc1O	i	i	12*	-74.0	i	i
COc1ccc(-c2oc3ccccc3c2C(=O)OCc2ccccc2)cc1	i	i	8.1*	-24.2	i	i
Cc1ccc(C)c(OCC(=O)Nc2cccc(S(=O)(=O)NC3=NCCCCC3)c2)c1	i	i	i	67.2*	i	i
Clc1ccccc1-c1nnc2sc(C3COc4ccccc4O3)nn12 (stereo not drawn)	x	i	i	80.2*	x	i
Cc1cccc(NC(=O)C2CCN(c3nc(C)cc(C)n3)CC2)c1	i	i	i	10.9	i	i
O=C(NC(=S)Nc1ccc(Cc2ccncc2)cc1)c1ccccc1Cl	i	i	i	3.6	i	i
O=C1CC[C@@H](CN(Cc2ccccc2)Cc2cn[nH]c2-c2cc3ccccc3o2)N1	i	i	i	32.5	i	i
C=C1CC(C(=O)N/N=C/c2ccccc2)C1	i	i	i	8.6	i	i
CCOC(=O)C1(Cc2ccccc2)CCCN(Cc2ccncc2)C1 (stereo not drawn)	i	i	i	0.9	i	i
CNC(=O)c1cc2cc(OC)ccc2n1CCN(Cc1ccccc1)Cc1ccccc1	i	-7.79*	i	13.1	i	i
CN(C)C(CNC(=O)c1ccc(Br)cc1)c1ccco1 (stereo not drawn)	i	i	i	15.6	i	i
CCOC(=O)c1c(C)[nH]c(C)c1C(=O)CSc1nc2ccccc2c(=O)n1-c1ccc(Cl)cc1	i	i	i	-18.0	i	i
Nc1nc(CSc2nc3ccccc3[nH]2)cs1	i	i	i	97.1*	i	i
CCOC(=O)c1c(CSC(=N)N)n(-c2ccc(C)cc2)c2cc(Br)c(OC(C)=O)cc12	i	-7.63*	i	24.4	i	i
CCCC(C)NC(=O)c1cc(C(=O)OC)cc([N+](=O)[O-])c1 (stereo not drawn)	i	-5.18*	i	-6.9	i	i
O=C(CCC1CCCN(C(=O)c2ccc3[nH]ccc3c2)C1)N1CCN(c2ccccn2)CC1 (stereo not drawn)	i	i	i	64.2*	i	i
COc1ccc(CNS(=O)(=O)CCNC(=O)c2ccc(OC)cc2)cc1	i	-4.9*	i	x	i	i
O=C(/C=C/c1ccco1)NC(=S)Nc1cccc([N+](=O)[O-])c1	i	i	i	-9.3	i	i
CC(C)[C@H](NC(=O)c1ccco1)C(=O)OCC(=O)c1ccc2c(c1)NC(=O)CO2	i	i	i	33.5	i	i
COc1cccc(OC)c1OCCCN1CCC(Cc2ccccc2)CC1	i	i	i	x	i	i
O=C(CC(=O)c1cc(Cl)ccc1O)c1ccccc1	i	-5.02*	i	0.2	i	i
Cc1ccc(C2CC(c3ccccc3)=NN2C(=S)Nc2ccccc2)o1 (stereo not drawn)	i	i	i	87.9*	i	i
Cc1ccc(N(CCC#N)C(=O)COC(=O)c2ccccn2)cc1	i	i	i	22.6	i	i
COc1cc(OC)cc(-c2nnc(NC(=O)c3ccc4c(c3)OCCO4)o2)c1	i	i	i	62.9*	i	i
Cc1ccc(NC(=S)NNC(=O)c2c(Cl)c(C)nn2C)cc1	i	i	i	67.7*	i	i

Screening data: PubChem BioAssay, several laboratories
